In the library only some 1.2% were active in any assay of this set; here they are far more common.
CaV13 ICDI inh: Disruptors of the CACNA1D IQ motif to Ca2+-dependent inactivation inhibitor domain association, primary screening, Förster resonance energy transfer in intact living … | AID 743397 | 0.098% of 340,000 active | inhibition, % at 12.3 µM | HEK cells, CFP/YFP FRET ICDI-IQ, plate reader, 10 min; percent FRET-ratio fall versus neutral wells;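 active = mean replicate inhibition of at least 30% and at least 1% of replicates passing that level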;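 note: 0% = median of the neutral control wells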
CAL PDZ FP-1: inhibitors of human CAL PDZ peptide binding; Q9HD26; purified CAL PDZ, TMR-peptide fluorescence polarization, 1 h; inhibition, % at 20 µM; 0.02% of 330,000 active; AID 504414;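 active = highest replicate inhibition of at least 40%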;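 note: plate controls were DMSO neutral control wells for no effect and unlabeled competitor peptide control wells for full effect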
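material = purified tagged CAL PDZ domain construct (CerCALP) | buffer or medium = sodium phosphate/NaCl buffer pH 7.4 with TCEP, IgG, Thesit | reagent = TMR-labelled reporter peptide T*-PRC34 bound in PDZ groove | incubation = 1 h room-temperature incubation prior to read | measured by = fluorescence polarization (mP) | evaluation = percent inhibition from loss of millipolarization | control set = unlabelled peptide and DMSO controls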
CAL PDZ FP-2: blocks peptide binding to the human CAL PDZ domain; Q9HD26; purified CAL PDZ, TMR-peptide fluorescence polarization, 1 h; inhibition, % at 24.9 µM; 0.92% of 300,000 active; AID 602252;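 active = mean inhibition of at least 30% with at least half of replicates also reaching 30%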;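 note: 0% = DMSO neutral control and 100% = excess unlabeled competitor peptide PRC23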
ARNT TACC3 PPI: ARNT/TACC3 interaction disruption. inhibition, % at 9.99 µM. 0.66% of 390,000 active. AlphaScreen His-ARNT PAS-B/GST-TACC3 binding, luminescence; TACC3 fragment carries E629A point mutation. Q9Y6A5;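 active = mean inhibition of replicates at least 50% and at least half of replicates each reaching 50%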;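 note: 0% = complete ARNT plus TACC3 wells and 100% = ARNT alone without TACC3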
ARNT Alpha ctr-1: counter-screen for ARNT/TACC3 inhibitors: AlphaScreen artifacts | AID 651705 | His-ARNT PASB-GST AlphaScreen artifact counter-screen, luminescence | shares compounds with ARNT TACC3 PPI | AC50, µM (highest dose often 68 µM), for inactives: at the highest dose activity change, negative = signal decrease | 50% of 1,200 active;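 active = every separate test run was called active for a drop in luminescence, with AC50 within twice the top valid dose, actives reach about 71 µM in these data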
ARNT Alpha ctr-2: produces AlphaScreen artifacts in ARNT-TACC3 counter-screen. 70% of 45 active. Dual-tagged His-ARNT PASB-GST AlphaScreen artifact counter-screen. shares compounds with ARNT TACC3 PPI. AC50, µM;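 active = luminescence drop, with half-maximal potency fitted within twice the sample's top valid dose, cut at about 70 µM in these data; inactive = the rest, including signal moving the wrong way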
The depositor's hits bear a star; i = inactive; . = no result given; [ ] = dose if it differs, or a comment.

SMILES	CaV13 ICDI inh	CAL PDZ FP-1	CAL PDZ FP-2	ARNT TACC3 PPI	ARNT Alpha ctr-1	others
O=C(N/N=C/c1ccccc1O)C1SCCCS1	4	-1	.	56*	-28%
C[C@H](CO)N1C[C@H](C)[C@H](CN(C)Cc2ccc(Cl)c(Cl)c2)OCc2cn(nn2)CCCC1=O	.	.	.	24	.
O=C(N/N=C1/CCS(=O)(=O)c2ccc(F)cc21)c1ccccn1	-4	-1	.	52*	-5%
Cc1ccc(C)c(CSc2ccc3nnc(-c4ccccn4)n3n2)c1	-2	-2	-6	55*	-11%
C[C@H](CO)N1C[C@H](C)[C@H](CN(C)C(=O)C2CCC2)Oc2ncc(C#CC3(O)CCCC3)cc2C1=O	.	.	.	3	.
COc1ccc(CN(C)C[C@H]2Oc3ccc(NC(=O)CCC(F)(F)F)cc3C(=O)N([C@@H](C)CO)C[C@H]2C)cc1	.	.	.	0	.
COCCN=c1scc(-c2ccco2)n1/N=C/c1ccc(O)c(O)c1O	3	-2	-2	55*	34µM*
COc1ccc(CCNC(=O)CSc2nnc(Cc3csc(N)n3)n2C)cc1OC	-1	0	-1	28*	-10%
COc1ccc(NC(=O)N[C@@H]2CC[C@@H](CCn3cc(-c4ccccc4F)nn3)O[C@H]2CO)cc1	.	.	.	-9	.
Cc1[nH]n(-c2ccccc2)c(=O)c1C(c1ccc(C(=O)O)cc1)c1c(C)[nH]n(-c2ccccc2)c1=O	-5	1	1	18*	-18%
CC(=O)Nc1ccc(-n2cnnn2)cc1	-4	-1	2	-3	.
CC1CN(CCCCOc2ccc(C(C)C)cc2)CC(C)O1 (stereo not drawn)	-8	-2	2	-8	.
Cc1ccccc1C(=O)c1cccn1CC(=O)NCc1ccccc1Cl	-7	0	.	14	.
c1ccc(-c2nnc(-c3ccccn3)nc2NCC2CC2)cc1	.	.	.	.	1µM*
CC(=O)NC1C(=O)N(CCN2CCOCC2)c2ccc(Cl)cc21 (stereo not drawn)	-21	25	11	-32	.
CCOc1cc(/C=N/NC(=O)COc2nc(C)cc(COC)c2C#N)ccc1O	-4	-1	-5	22	.
Clc1ccc(SCc2cc(N3CCOCC3)nc(-c3ccccn3)n2)cc1	-5	-1	3	60*	-14%
COc1ccc([Si](C)(C)[C@@H]2[C@@H](CCO)O[C@]3(C(=O)N4c5c(cc(OC)cc53)C(C)=CC4(C)C)[C@H]2C)cc1	.	.	.	52*	9µM*
COc1ccc(NC(=O)N(C)C[C@@H]2Oc3ccc(NS(C)(=O)=O)cc3CC(=O)N([C@H](C)CO)C[C@H]2C)cc1	.	.	.	-22	.
O=C(O)c1cc2c(cn1)[nH]c1ccccc12	-5	.	-7	75*	9.7µM*
Cc1ccccc1CNC(=O)c1cc(-c2ccccc2)on1	.	.	.	.	2%[38 µM]
O=C(N[C@H]1CC[C@H](CCn2cc(-c3ccccn3)nn2)O[C@@H]1CO)c1ccccc1	.	.	.	74*	34µM*
O=C(CCc1ccccc1)Nc1nnc(-c2ccccn2)o1	-6	-3	5	52*	-6%
O=C(CCN1CCN(C(c2ccccc2)c2ccccc2)CC1)N/N=C/c1ccc(O)cc1	-3	2	-2	-9	.
O=S1(=O)N=C(N(CCO)/N=C/C=C/c2ccccc2)c2ccccc21	-4	-2	-3	55*	39µM*
SMILES	CaV13 ICDI inh	CAL PDZ FP-1	CAL PDZ FP-2	ARNT TACC3 PPI	ARNT Alpha ctr-1	others
O=C(C[C@@H]1C=C[C@@H](NC(=O)C2CC2)[C@H](CO)O1)NCC1CC1	.	.	.	-2	.
O=C(NC[C@@H]1[C@H](c2ccccc2)[C@@H](CO)N1C(=O)Cc1cccnc1)C1CC1	.	.	.	-5	.
C[C@]12C=C[C@H](O)CC1=CCC1C2CC[C@@]2(C)C1CCC21OCCO1 (stereo partly drawn)	-7	-1	-3	-5	.
CC(=O)N(C1=C(O)c2ccccc2C(=O)C1=O)C1CCCCC1	-8	-1	0	3	.
COc1ccc(OC)c(-c2cc(C(=O)N3CCN(c4ncccn4)CC3)c3ccccc3n2)c1	.	0	-3	51*	-37%
Cc1noc(C)c1S(=O)(=O)Nc1ccc2c(c1)C(=O)N([C@H](C)CO)C[C@@H](C)[C@H](CN(C)Cc1ccc(Cl)c(Cl)c1)OCCCC[C@@H](C)O2	.	.	.	14	.
C(=N\Nc1nc2ccccc2[nH]1)/c1ccccn1	6	-2	-3	.	.
C[C@@H]1CN([C@@H](C)CO)C(=O)c2cc(C#Cc3cccnc3)cnc2O[C@H]1CN(C)C(=O)CN(C)C	.	.	.	5	.
COc1cc(/C=N/N(CCO)C2=NS(=O)(=O)c3ccccc32)cc(OC)c1OC	-2	-2	3	41*	-40%
C[C@H]1CN([C@@H](C)CO)C(=O)Cc2cc(NC(=O)Cc3cn(C)c4ccccc34)ccc2O[C@@H]1CN(C)C(=O)Nc1ccccc1	.	.	.	-7	.
Oc1cc(-c2ccc(N3CCCCC3)nc2)cc2cccnc12	.	1	-1	14	.
O=C(NC[C@H]1[C@@H](c2ccccc2)[C@@H](CO)N1Cc1ccccn1)C1CCC1	.	.	.	56*	70µM*
Nc1ccc2nc(-c3ccccn3)[nH]c2c1	.	0	0	46*	45µM*
N[C@@H]1CC[C@H](CCn2cc(-c3ccccn3)nn2)O[C@H]1CO	.	.	.	75*	6.6µM*
O=C(C[C@@H]1CC[C@@H]2[C@H](COC[C@H](O)CN2Cc2nccs2)O1)NCc1ccc(-c2ccccc2)cc1	.	.	.	-1	.
CCS(=O)(=O)Nc1ccc2c(c1)C(=O)N(C)C[C@H](OC)[C@@H](C)CN(C(=O)NC(C)C)[C@@H](C)CO2	.	.	.	-5	.
COc1ccc(NC(=O)N[C@H]2CC[C@H](CCn3cc(-c4ccccn4)nn3)O[C@@H]2CO)cc1	.	.	.	20*	36µM*
Cc1c(C(=O)N(C)C)sc2nc(-c3ccccn3)[nH]c(=O)c12	-1	0	0	72*	23µM*	ARNT Alpha ctr-2=15*
Cc1ccc(S(=O)(=O)CCc2nnc(NC(=O)c3ccccc3)s2)cc1	.	.	.	.	.	ARNT Alpha ctr-2=i
O=C(Nc1nnc(-c2ccc(F)cc2)o1)c1ccco1	-5	0	.	42*	-25%
CNC[C@@H]1Oc2ccc(NS(C)(=O)=O)cc2CC(=O)N([C@H](C)CO)C[C@H]1C	.	.	.	-1	.
O=C1CSC(=S)N1N=Cc1ccc(Cl)cc1Cl	-6	0	-9	27	.
Cc1ccc(NC(=O)CCC(=O)N/N=C/c2cc([N+](=O)[O-])ccc2O)cc1	-18	-1	-4	9	.
O=C(C1CCCC1)N1C[C@@H]2[C@H](c3ccccc31)[C@H](CO)N2C(=O)Cc1ccccn1	.	.	.	51*	-12%[42 µM]

Assay outcomes deposited in PubChem by Broad Institute.
